FXN GAA850 act – FXN promoter activators, primary screen, cell-based, luciferase luminescence, HEK293 lucGAA850. HEK293 lucGAA850 FXN promoter luciferase reporter, 24 h; percent of 10 µM SAHA response. activation, % at 6 µM. hit rate 0.56% among 360,000;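 active = activation above the average of all compounds screened plus 3 SD, cutoff fixed separately per campaign, cut at about 7.5% in these data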;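 also: 0% = DMSO wells and 100% = 10 µM SAHA wells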
NR2E3 ag-1 – inhibitors of NR2E3-RetCOR corepressor binding, primary screen, NR2E3 agonist project, biochemical, TR-FRET, GST-NR2E3, biotin-RetCOR | 1536-well | hit rate 0.12% among 320,000 | Photoreceptor-specific nuclear receptor (Homo sapiens), Q9Y5X4 | inhibition of corepressor binding, % at 4.78 µM | AID 2300, 2010;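 active = percent inhibition above the cutoff of mean plus 3 SD of all tested compounds, set per screening campaign, cut at about 20% in these data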;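 also: 0% = DMSO wells and 100% = biotin wells as full block of FRET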
Target sequence (Q9Y5X4 whole entry, looked up): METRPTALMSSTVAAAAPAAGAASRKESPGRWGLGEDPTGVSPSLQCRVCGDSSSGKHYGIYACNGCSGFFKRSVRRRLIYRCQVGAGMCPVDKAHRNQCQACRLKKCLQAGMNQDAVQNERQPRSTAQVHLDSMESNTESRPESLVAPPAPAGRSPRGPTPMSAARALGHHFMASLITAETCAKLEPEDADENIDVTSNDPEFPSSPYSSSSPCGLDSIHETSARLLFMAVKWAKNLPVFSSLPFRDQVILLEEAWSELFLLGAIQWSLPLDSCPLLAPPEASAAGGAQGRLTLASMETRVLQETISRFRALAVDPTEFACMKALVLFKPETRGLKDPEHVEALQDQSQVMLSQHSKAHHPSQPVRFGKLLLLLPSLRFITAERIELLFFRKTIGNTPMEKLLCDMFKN
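System: GST-tagged NR2E3 plus biotinylated RetCOR corepressor; Amount: 1.35 nM GST-tagged NR2E3 final; Dosing: single nominal compound dose of 4.8 µM; Schedule: 5 h incubation at 4 °C; Technique: TR-FRET with europium anti-GST and streptavidin-D2, 340 nm excitation; Controls: biotin wells as high control, 0.6% DMSO wells as low control.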
T cell modulator – modulators of CD8 T cell-vesicle binding, primary screen, mouse 2C CD8+ T cells, flow cytometry. 2C CD8+ T cell-vesicle binding; hits give low values. response (vesicle binding), % at 7 µM. hit rate 0.068% among 330,000. AID 2052, 2009;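 active = response, share of CD8 T cells binding vesicles, and their 90th percentile fluorescence all below set limits, cut at about 80% in these data, passing the limit was not always enough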;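 also: values below 100% mean blocked vesicle binding to the CD8+ T cells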
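Assay system – 2C mouse CD8+ T cells · Also added – QL9-loaded Drosophila micro-vesicles · Timing – Cell–vesicle co-incubation 1.5 h at 37 °C, staining 20 min on ice · Signal – flow cytometry of vesicle-bound cells · Measure – percent CD8+ FL2 mean versus row control · Controls – Peptide-free naked vesicles (low) and QL9 vesicles with 0.7% DMSO vehicle (high)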
Myeloid diff 2 – induction of myeloid progenitor differentiation, primary screen, cell-based, flow cytometry, MLPCN library; ER-HoxA9 myeloid progenitors, lysozyme-GFP differentiation; calls only at 10 µM; hit rate 1% among 360,000; AID 624256, 2012;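 active = normalized GFP-positive differentiation at or above the plate's own cutoff, the solvent-only control mean plus 3 SD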;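 also: cells exposed to compound for four days before flow analysis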
NR2E3 ag-2 – NR2E3 agonists in two-hybrid cells, primary screen, cell-based, luminescence, CHO-S, Gal4-NCOR/VP16-NR2E3. Photoreceptor-specific nuclear receptor (Homo sapiens), Q9Y5X4. luciferase. inhibition of corepressor binding, % at 3.98 µM. hit rate 0.35% among 360,000. AID 602229, 2012;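 active = inhibition above the mean of all tested compounds plus 3 SD, cut at about 70% in these data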;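 also: 0% = DMSO with NR2E3 transfected cells and 100% = cells lacking NR2E3 construct; higher means lower luciferase signal from less NR2E3 corepressor binding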
* = called active by the depositor; i = inactive; ? = inconclusive; . = no result given; + = active, no number. Shown are actives, neighbours in structure and some others; about 2% of the full set was active somewhere.

SMILES | FXN GAA850 act | NR2E3 ag-1 | T cell modulator | Myeloid diff 2 | NR2E3 ag-2
Cc1cc(Br)ccc1SCC(=O)OCC(=O)NC1CC1 | 1 | 1 | 508 | + | 1
O=C(c1ccc(S(=O)(=O)Cc2cc(F)ccc2F)c([N+](=O)[O-])c1)N1CCCCC1 | -6 | 1 | 352 | + | 13
CCN(Cc1ccccc1)C(=O)c1cccc(S(=O)(=O)N2CCN(c3ccccc3)CC2)c1 | -1 | 4 | 210 | + | 26
CO/N=C\CC(=O)Nc1ccc(Cl)cc1Cl | -2 | 4 | 256 | + | -42
COCCNc1c(-c2cc3ccc(C)c(C)c3[nH]c2=O)nc2ccccn12 | 2 | -3 | 216 | i | -88
Cc1[nH]nc(C(=O)NN=Cc2ccccc2Cl)c1N=NN(C)C | 2 | . | . | . | -17
O=[N+]([O-])c1nccn1CC(O)CO (stereo not given) | . | . | . | i | 4
O=[N+]([O-])c1ccccc1-c1ccc(C(=S)N2CCCCC2)o1 | 3 | -2 | 216 | i | -79
CC(C)(C)C1CCC2(CC1)C(C#N)=C(SCC(=O)Nc1ccccc1)NC(=O)C2C#N (stereo not given) | 1 | -5 | 316 | i | 100*
CCOC(=O)CC(=O)CSc1nc(-c2ccccc2)cc(-c2ccccc2)c1C#N | 2 | 2 | 164 | + | -4
CCCCn1nc(C(=O)NCC2COc3ccccc3O2)c2ccccc2c1=O (stereo not given) | 1 | 0 | 157 | i | -21
CN(C)C1=NCCN1CCC1CCCC1 | 0 | 4 | 417 | i | -5
Cc1ccc(-c2cnc3n2CCCCC3)cc1 | -1 | 4 | 397 | i | -10
O=C(NC(=S)Nc1cccnc1)c1cccc(Cl)c1 | 2 | . | . | i | -8
O=C(Nc1ccc(Oc2c(F)c(F)c(F)c(F)c2F)cc1)OC1CCN2Cc3ccccc3N=C12 (stereo not given) | 2 | 0 | 823 | i | -22
Cc1ccc(S(=O)(=O)NNC(=O)c2ccc3ccccc3n2)cc1 | 1 | -2 | 193 | i | -5
Nc1ccccc1SC(CC(=O)c1ccccc1)c1ccc([N+](=O)[O-])cc1 (stereo not given) | 8.0* | . | . | i | -55
CC1=C/C(=C\C=C(C#N)C#N)N(C)c2ccccc21 | 1 | -13 | 653 | + | -9
C=CCn1c(C)cc(-c2csc(N)n2)c1C | -3 | 8 | 487 | i | -39
O=C(C1=C(O)C(=O)N(CCN2CCOCC2)C1c1ccc(Br)cc1)c1cc2ccccc2o1 (stereo not given) | 1 | 18 | 446 | i | 13
FC(F)(F)c1ccc(Cl)c(N/N=C/c2ccc(N3CCOCC3)s2)c1 | 1 | -6 | 372 | i | -34
Cc1c(Nc2cc(Cl)c3nonc3c2[N+](=O)[O-])c(=O)n(-c2ccccc2)n1C | 13* | . | . | ? | 9
Cc1ccc(-c2nc3cc(C)c(Br)c(C)n3c2CC(C)(C)C)cc1 | . | . | . | i | -20
CC1(C)Cc2c(C#N)c(NC3CCCCC3)nc(-c3ccco3)c2CO1 | 1 | 2 | 0.0* | i | -19
C=C(c1ccc2nc(NC(=O)OC)[nH]c2c1)c1cccs1 | 6 | . | . | . | -44
SMILES | FXN GAA850 act | NR2E3 ag-1 | T cell modulator | Myeloid diff 2 | NR2E3 ag-2
O=S(=O)(NCc1cn2ccsc2n1)c1ccc(Oc2ccccc2)cc1 | -4 | -1 | 210 | + | 88*
COC(=O)c1ccccc1NC(=O)c1cnn2c(C)cc(C)nc12 | 4 | 3 | 374 | i | -3
C[C@@H]1CC[C@]2(C(=O)O)CC[C@]3(C)C(=CCC4[C@]56CC[C@@](O)(OC5)C(C)(C)C6CC[C@]43C)C2[C@H]1C (stereo not given in full) | -3 | -3 | 121 | i | 94*
Cc1ccc(Nc2nc(N)nc(-c3oc4ccccc4c3C)n2)cc1 | 3 | 0 | 312 | ? | -66
O=S(=O)(NCc1cn2ccsc2n1)c1cccs1 | 0 | 0 | 174 | i | -6
Cc1ccc(C2=CSC3=NNC4(CCCCC4)NN23)cc1 | 1 | 1 | 448 | + | -45
Cc1cc(C)nc(NC(N)=S)n1 | 1 | 6 | 0 | i | -10
CCCN1CCN(C(=S)Nc2ccc([N+](=O)[O-])cc2)CC1 | 0 | -1 | 102 | + | -4
CCOC(=O)c1cnc(-n2nc(C)cc2C)nc1Oc1ccccc1F | 2 | 3 | 395 | i | -27
O=C(CSc1nnnn1-c1ccccc1)Nc1ncc(Cc2ccccc2Cl)s1 | 2 | 4 | 293 | i | -20
CC(=O)C1=C(C)NC(SCC(=O)c2ccc(Cl)cc2)=C(C#N)C1c1ccco1 (stereo not given) | 1 | 5 | 424 | + | -22
O=C(NCc1ccccc1)c1n[nH]nc1-c1ccccc1O | 2 | -1 | 169 | + | -66
CCCN1CCc2c(sc3nc(SCC)n(-c4ccccc4)c(=O)c23)C1 | 1 | . | . | + | -4
O=C(N/N=C/c1ccc(OCc2ccccc2)cc1)c1cccs1 | 3 | -1 | 78* | i | -87
COC(=O)c1ccc(C)c(NC(=O)Cc2coc3cc(OC)ccc23)c1 | 2 | 3 | 415 | + | 0
COc1ccccc1NC(=O)c1cc(N)cc(C(=O)Nc2ccccc2OC)c1 | 1 | 2 | 114 | i | -11
CCCCCCCC(=O)NNC(=O)c1c(O)c2ccccc2n(CC)c1=O | 1 | 4 | 483 | + | -1
CCN(CC(=O)NCc1cccs1)CC(=O)Nc1ccccc1C | -1 | 2 | 160 | i | 1
COc1cccc(C2C(C(=O)c3cc4cccc(OC)c4o3)=C(O)C(=O)N2c2cc(C)on2)c1OC (stereo not given) | 1 | 14 | 177 | i | -52
COc1ccc(Br)cc1S(=O)(=O)N1CCN=C1c1ccccc1 | -1 | . | 200 | i | -2
CC(C)Cn1c(N)c(C(=O)NCC2CCCO2)c2nc3ccccc3nc21 (stereo not given) | 1 | 4 | 175 | + | 19
CCCOc1ccc(N)cc1N | -5 | 4 | 256 | + | -11

Screening data: PubChem, several laboratories
